Data taken from ChEMBL document CHEMBL4732237, “Discovery of 4-alkoxy-2-aryl-6,7-dimethoxyquinolines as a new class of topoisomerase I inhibitors endowed with potent in vitro anticancer activity” (2021).

Columns and labels:
Type in all cases: functional
Conditions in all cases: read-out: GI
HL-60(TB) = assay: Growth inhibition of human HL-60(TB) cells at 10 uM incubated for 48 hrs by sulforhodamine B assay relative to control
Method in brief: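 NCI-60 one-dose screen: same culture, 48 h drug exposure and SRB read-out. Reported as percent growth relative to no-drug control and to time-zero cell number; 0–100 means growth inhibition, below 0 means lethality.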

K562 = assay: Growth inhibition of human K562 cells at 10 uM incubated for 48 hrs by sulforhodamine B assay relative to control
Method in brief: (§1)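 NCI-60 single-dose screen. Cells were grown in RPMI 1640 with 5% FBS and 2 mM L-glutamine and plated 24 h before drug addition. Compound was added at one concentration in DMSO-derived medium and incubated for 48 h at 37 °C in 5% CO2. Read-out was SRB protein stain at 515 nm. Result is percent growth versus the no-drug control and the time-zero cell count; values below 0 indicate lethality.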

MOLT-4 = assay: Growth inhibition of human MOLT-4 cells at 10 uM incubated for 48 hrs by sulforhodamine B assay relative to control
Method in brief: (§2)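 NCI one-dose screen. Cells grown in RPMI 1640 with 5% FBS and 2 mM L-glutamine, plated and incubated 24 h at 37 °C, 5% CO2. DMSO-dissolved drug added, then 48 h further incubation. Adherent cells fixed with cold TCA, suspension cells fixed after settling. Stained with 0.4% SRB, absorbance read at 515 nm. Reported as percent growth relative to no-drug control and time-zero cell number.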

HOP-62 = assay: Growth inhibition of human HOP-62 cells at 10 uM incubated for 48 hrs by sulforhodamine B assay relative to control; method in brief: as §1
HOP-92 = assay: Growth inhibition of human HOP-92 cells at 10 uM incubated for 48 hrs by sulforhodamine B assay relative to control; method in brief: as §1
NCI-H226 = assay: Growth inhibition of human NCI-H226 cells at 10 uM incubated for 48 hrs by sulforhodamine B assay relative to control; method in brief: as §2
NCI-H23 = assay: Growth inhibition of human NCI-H23 cells at 10 uM incubated for 48 hrs by sulforhodamine B assay relative to control; method in brief: as §2
NCI-H322M = assay: Growth inhibition of human NCI-H322M cells at 10 uM incubated for 48 hrs by sulforhodamine B assay relative to control; method in brief: as §2
NCI-H522 = assay: Growth inhibition of human NCI-H522 cells at 10 uM incubated for 48 hrs by sulforhodamine B assay relative to control; method in brief: as §2
COLO 205 = assay: Growth inhibition of human COLO 205 cells at 10 uM incubated for 48 hrs by sulforhodamine B assay relative to control; method in brief: as §1
SF-268 = assay: Growth inhibition of human SF-268 cells at 10 uM incubated for 48 hrs by sulforhodamine B assay relative to control; method in brief: as §2
SF-295 = assay: Growth inhibition of human SF-295 cells at 10 uM incubated for 48 hrs by sulforhodamine B assay relative to control; method in brief: as §2
SNB-19 = assay: Growth inhibition of human SNB-19 cells at 10 uM incubated for 48 hrs by sulforhodamine B assay relative to control; method in brief: as §2
SNB-75 = assay: Growth inhibition of human SNB-75 cells at 10 uM incubated for 48 hrs by sulforhodamine B assay relative to control; method in brief: as §2
LOX IMVI = assay: Growth inhibition of human LOX IMVI cells at 10 uM incubated for 48 hrs by sulforhodamine B assay relative to control; method in brief: as §1
Malme-3M = assay: Growth inhibition of human Malme-3M cells at 10 uM incubated for 48 hrs by sulforhodamine B assay relative to control; method in brief: as §2
M14 = assay: Growth inhibition of human M14 cells at 10 uM incubated for 48 hrs by sulforhodamine B assay relative to control; method in brief: as §1
MDA-MB-435 = assay: Growth inhibition of human MDA-MB-435 cells at 10 uM incubated for 48 hrs by sulforhodamine B assay relative to control; method in brief: as §1
SK-MEL-2 = assay: Growth inhibition of human SK-MEL-2 cells at 10 uM incubated for 48 hrs by sulforhodamine B assay relative to control; method in brief: as §2
SK-MEL-28 = assay: Growth inhibition of human SK-MEL-28 cells at 10 uM incubated for 48 hrs by sulforhodamine B assay relative to control; method in brief: as §2
UACC-62 = assay: Growth inhibition of human UACC-62 cells at 10 uM incubated for 48 hrs by sulforhodamine B assay relative to control
Method in brief: (§3)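 NCI one-dose screen across a 59-line panel. Cells were grown in RPMI 1640 with 5% FBS and 2 mM L-glutamine, plated and pre-incubated 24 h, then exposed to drug for 48 h at 37 °C, 5% CO2. Adherent cells were fixed with cold TCA (10% final), stained with 0.4% SRB in 1% acetic acid and read at 515 nm. Result is percent growth relative to no-drug control and time-zero cell count.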

IGROV-1 = assay: Growth inhibition of human IGROV-1 cells at 10 uM incubated for 48 hrs by sulforhodamine B assay relative to control; method in brief: as §1
OVCAR-3 = assay: Growth inhibition of human OVCAR-3 cells at 10 uM incubated for 48 hrs by sulforhodamine B assay relative to control; method in brief: as §2
OVCAR-4 = assay: Growth inhibition of human OVCAR-4 cells at 10 uM incubated for 48 hrs by sulforhodamine B assay relative to control; method in brief: as §2
OVCAR-5 = assay: Growth inhibition of human OVCAR-5 cells at 10 uM incubated for 48 hrs by sulforhodamine B assay relative to control; method in brief: as §2
NCI/ADR-RES = assay: Growth inhibition of human NCI/ADR-RES cells at 10 uM incubated for 48 hrs by sulforhodamine B assay relative to control; method in brief: as §2
SK-OV-3 = assay: Growth inhibition of human SK-OV-3 cells at 10 uM incubated for 48 hrs by sulforhodamine B assay relative to control; method in brief: as §2
A498 = assay: Growth inhibition of human A498 cells at 10 uM incubated for 48 hrs by sulforhodamine B assay relative to control; method in brief: as §3
SN12C = assay: Growth inhibition of human SN12C cells at 10 uM incubated for 48 hrs by sulforhodamine B assay relative to control; method in brief: as §2
UO-31 = assay: Growth inhibition of human UO-31 cells at 10 uM incubated for 48 hrs by sulforhodamine B assay relative to control; method in brief: as §3
PC-3 = assay: Growth inhibition of human PC-3 cells at 10 uM incubated for 48 hrs by sulforhodamine B assay relative to control; method in brief: as §2
MCF7 = assay: Growth inhibition of human MCF7 cells at 10 uM incubated for 48 hrs by sulforhodamine B assay relative to control; method in brief: as §1
MDA-MB-231 = assay: Growth inhibition of human MDA-MB-231 cells at 10 uM incubated for 48 hrs by sulforhodamine B assay relative to control; method in brief: as §1
Hs-578T = assay: Growth inhibition of human HS-578T cells at 10 uM incubated for 48 hrs by sulforhodamine B assay relative to control; method in brief: as §1
BT-549 = assay: Growth inhibition of human BT-549 cells at 10 uM incubated for 48 hrs by sulforhodamine B assay relative to control; method in brief: as §1
T47D = assay: Growth inhibition of human T47D cells at 10 uM incubated for 48 hrs by sulforhodamine B assay relative to control; method in brief: as §3

Compound	inhibition of growth at 10 µM (HL-60(TB)) [%]	inhibition of growth at 10 µM (K562) [%]	inhibition of growth at 10 µM (MOLT-4) [%]	inhibition of growth at 10 µM (HOP-62) [%]	inhibition of growth at 10 µM (HOP-92) [%]	inhibition of growth at 10 µM (NCI-H226) [%]	inhibition of growth at 10 µM (NCI-H23) [%]	inhibition of growth at 10 µM (NCI-H322M) [%]	inhibition of growth at 10 µM (NCI-H522) [%]	inhibition of growth at 10 µM (COLO 205) [%]	inhibition of growth at 10 µM (SF-268) [%]	inhibition of growth at 10 µM (SF-295) [%]	inhibition of growth at 10 µM (SNB-19) [%]	inhibition of growth at 10 µM (SNB-75) [%]	inhibition of growth at 10 µM (LOX IMVI) [%]	inhibition of growth at 10 µM (Malme-3M) [%]	inhibition of growth at 10 µM (M14) [%]	inhibition of growth at 10 µM (MDA-MB-435) [%]	inhibition of growth at 10 µM (SK-MEL-2) [%]	inhibition of growth at 10 µM (SK-MEL-28) [%]	other results
COc1cc2nc(-c3ccc(C(F)(F)F)cc3)cc(OCCN3CCCCC3)c2cc1OC	13	13	13	13	13	13	13	13	13	13	13	13	13	13	13	13	13	13	13	13	inhibition of growth at 10 µM (UACC-62): 13%; inhibition of growth at 10 µM (IGROV-1): 13%; inhibition of growth at 10 µM (OVCAR-3): 13%; inhibition of growth at 10 µM (OVCAR-4): 13%; inhibition of growth at 10 µM (OVCAR-5): 13%; inhibition of growth at 10 µM (NCI/ADR-RES): 13%; inhibition of growth at 10 µM (SK-OV-3): 13%; inhibition of growth at 10 µM (A498): 13%; inhibition of growth at 10 µM (SN12C): 13%; inhibition of growth at 10 µM (UO-31): 13%; inhibition of growth at 10 µM (PC-3): 13%; inhibition of growth at 10 µM (MCF7): 13%; inhibition of growth at 10 µM (MDA-MB-231): 13%; inhibition of growth at 10 µM (Hs-578T): 13%; inhibition of growth at 10 µM (BT-549): 13%; inhibition of growth at 10 µM (T47D): 13%
COc1cc2nc(-c3ccc(Cl)cc3)cc(OCCN3CCC(O)CC3)c2cc1OC	3	3	3	3	3	3	3	3	3	3	3	3	3	3	3	3	3	3	3	3	inhibition of growth at 10 µM (UACC-62): 3%; inhibition of growth at 10 µM (IGROV-1): 3%; inhibition of growth at 10 µM (OVCAR-3): 3%; inhibition of growth at 10 µM (OVCAR-4): 3%; inhibition of growth at 10 µM (OVCAR-5): 3%; inhibition of growth at 10 µM (NCI/ADR-RES): 3%; inhibition of growth at 10 µM (SK-OV-3): 3%; inhibition of growth at 10 µM (A498): 3%; inhibition of growth at 10 µM (SN12C): 3%; inhibition of growth at 10 µM (UO-31): 3%; inhibition of growth at 10 µM (PC-3): 3%; inhibition of growth at 10 µM (MCF7): 3%; inhibition of growth at 10 µM (MDA-MB-231): 3%; inhibition of growth at 10 µM (Hs-578T): 3%; inhibition of growth at 10 µM (BT-549): 3%; inhibition of growth at 10 µM (T47D): 3%
COc1cc2nc(-c3cccs3)cc(OCCCN3CCC(O)CC3)c2cc1OC	20	20	20	20	20	20	20	20	20	20	20	20	20	20	20	20	20	20	20	20	inhibition of growth at 10 µM (UACC-62): 20%; inhibition of growth at 10 µM (IGROV-1): 20%; inhibition of growth at 10 µM (OVCAR-3): 20%; inhibition of growth at 10 µM (OVCAR-4): 20%; inhibition of growth at 10 µM (OVCAR-5): 20%; inhibition of growth at 10 µM (NCI/ADR-RES): 20%; inhibition of growth at 10 µM (SK-OV-3): 20%; inhibition of growth at 10 µM (A498): 20%; inhibition of growth at 10 µM (SN12C): 20%; inhibition of growth at 10 µM (UO-31): 20%; inhibition of growth at 10 µM (PC-3): 20%; inhibition of growth at 10 µM (MCF7): 20%; inhibition of growth at 10 µM (MDA-MB-231): 20%; inhibition of growth at 10 µM (Hs-578T): 20%; inhibition of growth at 10 µM (BT-549): 20%; inhibition of growth at 10 µM (T47D): 20%
COc1cc2nc(-c3ccc(Cl)cc3)cc(OCCCN3CCOCC3)c2cc1OC	62	62	62	62	62	62	62	62	62	62	62	62	62	62	62	62	62	62	62	62	inhibition of growth at 10 µM (UACC-62): 62%; inhibition of growth at 10 µM (IGROV-1): 62%; inhibition of growth at 10 µM (OVCAR-3): 62%; inhibition of growth at 10 µM (OVCAR-4): 62%; inhibition of growth at 10 µM (OVCAR-5): 62%; inhibition of growth at 10 µM (NCI/ADR-RES): 62%; inhibition of growth at 10 µM (SK-OV-3): 62%; inhibition of growth at 10 µM (A498): 62%; inhibition of growth at 10 µM (SN12C): 62%; inhibition of growth at 10 µM (UO-31): 62%; inhibition of growth at 10 µM (PC-3): 62%; inhibition of growth at 10 µM (MCF7): 62%; inhibition of growth at 10 µM (MDA-MB-231): 62%; inhibition of growth at 10 µM (Hs-578T): 62%; inhibition of growth at 10 µM (BT-549): 62%; inhibition of growth at 10 µM (T47D): 62%
